Shown are actives, neighbours in structure and some others; about 3.8% of the full set was active somewhere.
hERG protect = hERG rescue from dofetilide block, primary screen, cell-based, CHO-hERG, FluxOR thallium flux, dofetilide IC70; dofetilide IC70 present; Voltage-gated inwardly rectifying potassium channel KCNH2 (Homo sapiens), Q12809; AID 1511, 2009; activation (rescue from dofetilide block), less the hit threshold, % at 10 µM; 0.51% of 310,000 active;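 active = activation above the mean of controls blocked by dofetilide plus 5 SD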;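 also: thallium influx through hERG after potassium depolarization seen as dye fluorescence rise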
Kir21 inh = inhibitors of mouse Kir2.1 inward-rectifier potassium channel; B-score at 10 µM; HEK293-Kir2.1, FluxOR thallium flux fluorescence; active compounds read low; 0.85% of 310,000 active;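 active = fluorescence ratio B-score at or below minus 3 SD of library scores, with starting-brightness B-score within 2 SD, cut at about -4.2 in these data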;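 also: channel flux triggered by added potassium and thallium sulfate stimulus; B-score of peak minus minimum fluorescence over baseline after thallium stimulus; more negative B-score means stronger Kir2.1 block with less thallium influx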
KCNK3 block = human KCNK3 channel inhibitors, primary screen, CHO cells, FluxOR thallium flux, B-score; 0.84% of 340,000 active; B-score at 10 µM; FluxOR fluorescence; active compounds read low; AID 602410, 2012; Potassium channel subfamily K member 3 (Homo sapiens), O14649;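 active = B-score under library mean minus 4 SD, starting fluorescence ratio at most library mean plus 5 SD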;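 also: more negative B-score means stronger inhibition of thallium flux through KCNK3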
Target sequence (O14649 whole entry, looked up): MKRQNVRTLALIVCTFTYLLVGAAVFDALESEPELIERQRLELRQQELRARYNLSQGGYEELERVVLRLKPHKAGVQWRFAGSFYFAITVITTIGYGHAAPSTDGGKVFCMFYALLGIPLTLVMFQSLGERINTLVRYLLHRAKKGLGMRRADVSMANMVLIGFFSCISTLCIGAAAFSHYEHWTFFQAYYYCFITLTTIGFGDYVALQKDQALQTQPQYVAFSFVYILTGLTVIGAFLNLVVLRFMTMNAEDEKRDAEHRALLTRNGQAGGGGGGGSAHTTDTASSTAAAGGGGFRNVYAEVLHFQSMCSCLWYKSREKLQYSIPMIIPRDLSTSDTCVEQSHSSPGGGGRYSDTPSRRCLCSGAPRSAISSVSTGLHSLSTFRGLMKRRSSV
KCNQ1 inh = inhibitors of human KCNQ1 channel, primary screen, cell-based, thallium flux, high-throughput | AID 2642, 2010 | CHO-K1 KCNQ1, FluxOR thallium flux fluorescence; active compounds read high | 1.3% of 310,000 active | Potassium voltage-gated channel subfamily KQT member 1 (Homo sapiens), P51787 | B-score at 10 µM;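 active = compounds whose thallium flux B-score, printed positive for inhibition, exceeds three library SD while starting fluorescence stays within three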;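 also: channel opened by potassium depolarization with thallium stimulus after 20 min compound exposure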
KCNQ1 act = potentiators or activators of KCNQ1 channel, primary screen, cell-based, thallium flux, high-throughput; CHO-K1 KCNQ1, thallium flux FluxOR fluorescence; active compounds read high; B-score at 10 µM; 0.35% of 310,000 active;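 active = fluorescence ratio B-score, a plate-corrected score, at least three library SD, with initial intensity B-score within 5 SD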
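Material: CHO-K1 cells stably expressing KCNQ1. Medium: assay buffer for compound exposure, DMSO matched across wells. Reagent: K+/Tl+ depolarizing stimulus. Compound dosing: single-concentration screen. Times: 37 °C overnight plating, 90-min dark dye load, 20-min compound pretreatment. Technique: FluxOR Tl+ flux fluorescence.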
KCNK9 block = KCNK9 potassium channel inhibitors, primary screen, HEK293 cells, thallium flux | Potassium channel subfamily K member 9 (Homo sapiens), Q9NPC2 | FluxOR thallium flux fluorescence; active compounds read low | B-score at 10 µM | 1.2% of 310,000 active;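 active = ratio B-score over 3 SD below the library mean, with starting fluorescence within 5 SD of its mean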;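 also: negative B-score means less thallium flux so channel inhibition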
Numbers without * were called inactive; i = inactive; · = no result shown.

SMILES | hERG protect | Kir21 inh | KCNK3 block | KCNQ1 inh | KCNQ1 act | KCNK9 block
CC[N+](C)(C)CC/C=C1/c2ccccc2Sc2ccc(Cl)cc21 | -6 | 1.9 | i | i | i | i
C=CCc1cc(Cl)ccc1OCCCNC(C)C | -3 | -3.1 | i | i | i | i
COc1cc(Cl)c(C)cc1NC(=O)CN1CCN(C(=O)C2CC2)CC1 | · | · | i | · | · | ·
CCN(CC(=O)NCc1cccs1)C(=O)c1ccc(S(=O)(=O)Nc2ccccc2C)cc1 | -15 | -0.42 | i | i | i | i
N=c1oc2cc(O)ccc2cc1C(=O)Nc1ccc(Br)cc1 | -5 | 1.1 | i | 8* | i | i
c1ccc(-n2c(SCc3nc(-c4cccs4)no3)nnc2-c2ccco2)cc1 | -6 | -1.5 | i | i | i | i
CCC(C)(c1ccc(C=O)s1)c1ccc(C=O)s1 | 6.0* | -1.7 | i | i | i | i
O=c1ccn(Cc2ccccc2)cc1 | -10 | 0.52 | i | i | i | i
CC(Oc1ccc(Cl)cc1Cl)C(=O)Nc1cccnc1 (stereo not drawn) | 6.5* | -1.6 | i | i | i | i
CC(NC(=O)C1CC1)C(c1cccs1)N1CCOCC1 (stereo not drawn) | -7 | 1.6 | i | i | i | i
COc1ccc(-c2nc3ccccc3[nH]2)cc1 | -4 | -0.7 | i | i | i | i
CCN(C[C@H]1N[C@@](CC)(C(=O)OC)[C@H]2C(=O)N(C)C(=O)[C@@H]12)C(=O)COC | · | · | i | · | · | ·
CCCN(CCC)CC(O)Cn1cc(/C=C/C(=O)c2ccccc2)c2ccccc21 (stereo not drawn) | -20 | -4.2 | i | i | i | i
Cc1cc(C)c(S(=O)(=O)NCCc2ccccc2)c(C)c1 | -6 | -10* | i | i | i | i
CNCc1ccccc1Sc1cccc2ccccc12 | -14 | -15* | i | i | 8* | i
Cc1ccc(-c2csc3ncn(CC(N)=O)c(=O)c23)cc1C | -2 | 0.36 | i | i | i | i
c1ccc2c(c1)CCN(c1ncnc3c1[nH]c1ccccc13)C2 | -27 | -0.95 | -8.7* | 11* | i | i
C[N+]1(CC(O)COCC2COc3ccccc3O2)CCOCC1 (stereo not drawn) | -6 | 0.26 | i | i | i | i
CCC1Oc2ccccc2N(CC(=O)NCCN2C(C)CCCC2C)C1=O (stereo not drawn) | 7.2* | 1.5 | i | i | i | i
O=C(Nc1ccc(Oc2ccc(NC(=O)Nc3ccc([N+](=O)[O-])cc3)cc2)cc1)Nc1ccc([N+](=O)[O-])cc1 | -18 | -0.97 | i | 8* | i | i
COc1cccc(CNC(=O)CSCc2cnn(-c3ccccc3)c2-n2cccc2)c1 | -9 | -5.8* | i | i | i | i
C=CCS/C(=N\n1cnc2ccccc2c1=O)N(CC)CC | -11 | -0.04 | i | i | i | -7.6*
COc1ccc2c(C(=O)c3ccc(Cl)cc3)n(CCCC(N)=O)[n+]([O-])c2c1 | -8 | 0.48 | i | i | i | i
COC(=O)c1cc2nc(-c3ccc(C)cc3)cc(C(F)(F)F)n2n1 | -7 | 0.39 | i | i | i | i
Oc1ccc(Oc2ccc(Oc3ccc(O)cc3)cc2)cc1 | -9 | 0.31 | i | 13* | i | -6.9*
SMILES | hERG protect | Kir21 inh | KCNK3 block | KCNQ1 inh | KCNQ1 act | KCNK9 block
COc1cccc(C(=O)C2CCCN(C(=O)CCc3scnc3C)C2)c1 (stereo not drawn) | -8 | -0.24 | i | i | i | i
Cc1ccc(/C=N/Nc2nc(N3CCCCC3)nc(N3CCCCC3)n2)o1 | -12 | -0.79 | i | i | i | i
O=C(CCl)c1ccc2c(c1)CCN2C(=O)C1CC1 | -6 | -5.7* | · | i | i | i
CC(=O)[C@]1(O)Cc2c(O)c3c(c(O)c2[C@@H](O[C@H]2C[C@H](N)[C@H](O)[C@H](C)O2)C1)C(=O)c1ccccc1C3=O | -49 | -12 | · | 21* | i | i
CCn1nc([N+](=O)[O-])c(C(C#N)c2nc3ccccc3n2C)c(Cl)c1=O (stereo not drawn) | -3 | -1.9 | i | i | i | i
Cc1ccc(S(=O)(=O)/N=C(/Nc2cccc(O)c2)c2ccccc2)cc1 | -2 | 0.56 | i | i | i | i
C=CCc1ccc(OCCOCCOc2cccc3cccnc23)c(OC)c1 | -15 | -4.9* | i | i | i | i
CN1CCS/C1=C\C=C1/SC(=S)N(CC(=O)O)C1=O | -30 | -12 | i | 11* | i | i
COc1cccc(CN2CCN(S(=O)(=O)c3ccccc3)CC2)c1OC | -10 | -0.73 | i | i | i | i
COc1ccc2cnn(CCOc3cc(C)ccc3C(C)C)c(=O)c2c1OC | -16 | -4.8* | i | i | i | i
Cc1ccsc1C(=O)Nc1n[nH]c(C(F)(F)F)n1 | -11 | 0.04 | i | i | i | i
Cc1ccc(CNCC(O)c2ccccc2)s1 (stereo not drawn) | -1 | -5.3* | i | i | i | i
O=C(CC(c1ccccc1)c1ccccc1O)NCc1ccccc1Cl (stereo not drawn) | -10 | -1.5 | i | i | i | -7.5*
COc1ccc(S(=O)(=O)NCc2ccc(C(=O)N3CCN(Cc4ccccc4)CC3)cc2)cc1 | -7 | -4 | i | i | i | i
CC(=O)Nc1ccc(S(=O)(=O)N2CCCc3ccccc32)cc1 | -12 | -0.83 | i | i | i | i
COC(=O)c1ccc(C2Nc3ccc(/C(C)=N/NC(=O)C(OC)c4ccccc4)cc3C3C=CCC32)cc1 (stereo not drawn) | -18 | -0.36 | i | i | i | i
CCOc1ccc(C(=O)NCC(=O)NCCSc2ccc(Br)cc2)cc1OCC | · | · | -9.8* | · | · | ·
COc1ccc(S(=O)Cc2ccc(C(=O)NC3CC3)o2)cc1 (stereo not drawn) | -3 | 1.4 | i | i | i | i
CCCn1nnnc1SCC(=O)Nc1nnc(CC)s1 | 17* | 1.4 | i | i | i | i
COc1cc([N+](=O)[O-])ccc1NC(=O)NCC1CCN(Cc2ccc(Cl)cc2)CC1 | -13 | -5.6* | i | i | i | i
CC1CN(Cc2ccccc2)C(C)CC1O (stereo not drawn) | -9 | 2.5 | i | i | i | i

Compound activity from PubChem.
